Data on 5 molecules can be found in paper PMC4824005 (Nature structural & molecular biology, 2015).

The test system of experiment [1] is Shc1 phosphorylated at Tyr239 and Tyr240 in MCF10A cells. Kind of experiment: Immunoblot of dual Shc1 phosphorylation in MCF10A cells. The experiment is classed as cell-based. Particulars: dasatinib 250 or 500nM pretreatment 1 hour, then 1ng/mL EGF 3 min. A digest of the protocol: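 MCF10A cells (STR-authenticated, mycoplasma-free) were kept in HuMEC medium and held 16 h in growth-factor-free medium before pretreatment with test compound and EGF stimulation. Cells were lysed in RIPA buffer containing protease and phosphatase inhibitors. Lysates were separated by SDS-PAGE, transferred to nitrocellulose and immunoblotted with phospho-Shc and total Shc antibodies.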
(In general: A western blot detects proteins with antibodies after separation by electrophoresis.)

Experiment [2] has as its system Src. Put plainly: HPLC and LC-MS/MS analysis of Src kinase reaction with Shc1 Y-Y peptide. The format is biochemical. The conditions noted are these: 5μM Src, 500μM Shc1 peptide, 1mM ATP. A digest of the protocol: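 Recombinant Src (5μM final) was reacted with 500μM unmodified Shc1 peptide and 1mM ATP. Timed aliquots were EDTA-quenched, then run on C18 reversed-phase HPLC (0–30% acetonitrile/0.1% TFA over 30 min, 1.0 ml/min, A220), with peaks assigned from standards. The peak was analysed by nanoflow LC/MS/MS on an Orbitrap with CID and database search (FDR <1.5%, manual check). Site occupancy was taken from spectral counts per pTyr site.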

Experiment [3] deals with T1, EGFR (Homo sapiens, UniProt P00533). Kind of experiment: EGFR steady-state kinetics with Shc1 peptides. Particulars: peptide primed at Tyr240 vs unmodified peptide. The experiment is classed as biochemical. In short, it runs like this: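 Recombinant EGFR kinase domain (residues 696–1022) at 100nM was incubated with Shc1 Tyr239-region peptides carrying added C-terminal lysines (0–12mM) in 50mM Tris pH 7.5, 10mM MgCl₂, 10mM MnCl₂, 2mM DTT with 2μCi γ-³²P-ATP/reaction, 30 min at 30°. Reactions were spotted on P81 paper, washed with 75mM H₃PO₄ and scintillation-counted. Initial rates (<5% substrate consumed) were fitted to Michaelis–Menten by nonlinear least squares; three experiments, each in triplicate.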

Experiment [4] has as its target T1, EGFR. Kind of experiment: HPLC and LC-MS/MS analysis of EGFR kinase reaction with Shc1 Y-Y peptide. The experiment is classed as biochemical. The conditions noted are these: no pY-pY peptides detected in HPLC analysis of EGFR reaction (Fig. 2c).
For experiment [5], the system named is Grb2. Particulars: doubly phosphorylated (Tyr239 and Tyr240) Shc1; cited from earlier work.

Non-standard residues stand in square brackets, D forms with d. No end group written: not given here. *: point of attachment. Biotin = O=C1N[C@H]2[C@H](CS[C@H]2CCCCC(=O)*)N1; pY = N[C@@H](Cc1ccc(OP(=O)(O)O)cc1)C(=O)O; AHA = not defined here

For the molecule `Cc1nc(Nc2ncc(C(=O)Nc3c(C)cccc3Cl)s2)cc(N2CCN(CCO)CC2)n1` [dasatinib, reference compound], in experiment [1], the “inhibition of EGF-induced dual phosphorylation of Shc1” value is “almost completely abolished”. In the case of PDHQYYNDAKKK [Y-Y], the “product of Src phosphorylation by HPLC” value in experiment [2] was “mono-phosphorylated peptides were the predominant product”. Consider PDHQYpYNDAKKK [Y-pY], for which the “decrease of Km by priming phosphorylation” value in experiment [3] is on record as “approximately 4 fold”.

Take PDHQpYYNDAKKK [pY-Y]: the “further phosphorylation by EGFR” value in experiment [4] is listed as “not a substrate for further phosphorylation by EGFR”.

On to “doubly phosphorylated Shc1: Shc1 doubly phosphorylated at Tyr239 and Tyr240, literature ref 31 ({Biotin-AHA}-DHQ[pY][pY]NDFPGKE; reading uncertain)”, for which the “increase in affinity for Grb2 vs phosphorylation at Tyr239 alone” value in experiment [5] is listed as 3 fold.
